How the values were obtained:
[1] = tested on: SMAD2/3, NFATc3, ERK1/2, JNK, PKG/VASP in T2D rat hearts; assay type: in vivo; settings: for cardiac cGMP-dependent pathway PKG/VASP (VASP phosphorylation): western blot, T2D lowered VASP phosphorylation by ≈60%
In short: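 Ventricles came from diabetic rats after 6 weeks of peptide infusion (2 pmol·kg−1·min−1) or sacubitril in drinking water (18 mg·kg−1·day−1). Tissue was lysed in RIPA with protease and phosphatase inhibitors and protein assayed by Bradford. Western blots: 12% SDS-PAGE, PVDF, 5% BSA block, primaries overnight at 4°C, GAPDH reference, three blots per condition. Antibody arrays: 5 µg protein dot-blotted onto PVDF, then probed with GAPDH as internal control.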

[2] = tested on: high-fat/streptozotocin-induced Type 2 diabetic (T2D) rats; assay: Blood glucose and physiological parameters; assay type: in vivo, rat; settings: for food intake / urine output / water intake / body weight: T2D animals, Supplementary Figures S1 and S2; for food intake / urine output / water intake: 24 h metabolic cages; for fasting plasma glucose at Week 6: first set, untreated T2D rose further to ≈500 mg·dL−1 at Week 6
In short: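 Male Wistar rats, 12 months old, 450 ± 25 g. Type 2 diabetes induced by a 60% kcal lard diet for 4 weeks, then three i.p. STZ doses of 40 mg·kg−1 (citrate, pH 4.5) on consecutive days; shams received citrate. Tail glucose was read by glucometer in conscious restrained rats after a 12-h fast. Treatment ran 6 weeks; rats were held singly in metabolic cages for 24 h before the end.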

[3] = tested on: ANP/cGMP concentrations in T2D rats; assay: Cardiac and plasma ANP/cGMP measurement by ELISA; assay type: in vivo, rat; settings: for increase in cardiac cGMP levels vs. T2D: acetylated samples, T2D tended to decrease ≈50%, n = 4-6; for increase in ANP plasma concentration: non-significant for MANP, P = 0.0967
[4] = tested on: neprilysin (NEP); settings: cited from earlier work
[5] = tested on: cultured rat cardiac fibroblasts; assay: MTT proliferation assay; assay type: cell-based; settings: 100 pM, 24 h, n = 6 independent cultures
In short: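 Ventricular fibroblasts came from normal Wistar rats by collagenase type V digestion and differential centrifugation, then were selected by 2-h adhesion in DMEM with 10% heat-inactivated FBS. On day 5 of culture, cells were exposed to peptide at 100 pM for 24 h. MTT (0.5 mg·mL−1 in Tyrode) was added for 1 h at 37°C and formazan dissolved in DMSO for absorbance reading. Six independent cultures were run.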

[6] = tested on: myocardial fibrosis in T2D rat hearts; assay: Myocardial fibrosis histology and immunofluorescence; assay type: in vivo; settings: first set, 2 pmol·kg−1·min−1 s.c., 6 weeks; for decrease in WGA staining (extracellular matrix): n = 5-6; for decrease in Masson's trichrome staining: n = 6
[7] = tested on: mongrel dogs; settings: mongrel dogs following peptide administration; cited from earlier work
[8] = tested on: cultured rat cardiac fibroblasts; assay: Sircol collagen secretion assay on cell supernatants; assay type: cell-based; settings: 100 pM, 24 h, n = 6 independent cultures
In short: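 Rat ventricular fibroblasts, isolated by collagenase digestion, were adhesion-selected and cultured 5 days in DMEM with 10% FBS. They were then exposed to peptide at 100 pM for 24 h. Culture supernatants were used directly in the Sircol dye-binding assay, with pellets rinsed and dissolved in alkali reagent; collagen was read against standards. Six independent cultures were run.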

[9] = tested on: cultured rat cardiac fibroblasts; assay: Western blots of SMAD2/3 and PKG/VASP in high-glucose-treated fibroblasts; assay type: cell-based; settings: high glucose 24 h with 100 pM peptide, western blot; for decrease in SMAD2 phosphorylation levels: n = 3; for activation of PKG/VASP pathway (VASP phosphorylation at serine 239): n = 5
In short: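 Day-5 cultures of rat ventricular fibroblasts were given high glucose for 24 h, with or without peptide at 100 pM. Cells were lysed in RIPA with protease and phosphatase inhibitors, and proteins were separated by 12% SDS-PAGE and blotted to PVDF. Membranes were blocked in 5% BSA and probed overnight at 4°C, with GAPDH as housekeeper. Blots came from three or five independent cultures.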

[10] = target: insulin-degrading enzyme (IDE); settings: relative to ANP; cited from earlier work
[11] = tested on: cardiac collagen in T2D rat hearts; assay type: in vivo; settings: first set; Sircol assay; 2 pmol·kg−1·min−1 s.c., 6 weeks; n = 5-6
In short: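 Ventricular tissue came from diabetic rats after 6 weeks of pump-delivered peptide at 2 pmol·kg−1·min−1. Tissue was homogenized in acid-pepsin and reacted with Sircol dye. Collagen-dye pellets were spun down, rinsed with acetic acid and dissolved in alkali reagent. Soluble collagen was read as absorbance at 550 nm against standards.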

[12] = regulated by clearance receptor (NPR-C) and peptidases; cited from earlier work
[13] = first set, ELISA on ventricular tissue, 2 pmol·kg−1·min−1 s.c., 6 weeks, n = 6

Compound | food intake [2] | urine output [2] | water intake [2] | body weight [2] | increase in cardiac ANP levels vs. T2D ([3]; second set, ELISA, n = 5-7) | decrease in fibroblast proliferation [5] | cardiac cGMP-dependent pathway PKG/VASP (VASP phosphorylation) ([1]; first set, n = 3) | decrease in WGA staining (extracellular matrix) [6] | decrease in Masson's trichrome staining [6] | increase in plasma ANP [7] [fold] | increase in plasma cGMP [7] [fold] | decrease in collagen secretion [8] | decrease in SMAD2 phosphorylation levels [9] | activation of PKG/VASP pathway (VASP phosphorylation at serine 239) [9] | fasting plasma glucose at Week 6 ([2]; T2D rats) | increase in cardiac ANP levels vs. T2D [3, 13] | increase in cardiac cGMP levels vs. T2D ([3]; first set, ELISA) | increase in ANP plasma concentration ([3]; first set, ELISA, n = 6) | half-life [12] [min] | further results
CCOC(=O)[C@H](C)C[C@@H](Cc1ccc(-c2ccccc2)cc1)NC(=O)CCC(=O)O [SACU, Sacubitril sodium] | reduced | reduced | reduced | without affecting the body weight | ≈ 50% |  |  |  |  |  |  |  |  |  |  |  |  |  |  | level of ERK1/2 phosphorylation relative to GAPDH ([1]; second set, antibody array, n = 4): decreased; metabolic profile (blood glucose) ([2]; second set, T2D rats, SACU 18 mg·kg−1·day−1 in drinking water): same metabolic profiles as their counterparts
M-atrial natriuretic peptide [MANP] | reduced | reduced | reduced | without affecting the body weight |  | ≈ 20% | restored this pathway | ≈ 75% | ≈ 80% | ~1.5 | ~1.5 | ≈ 30% | ≈ 55% | ≈ 2.3 fold | remained unchanged | ≈ 2 fold | ≈ 5 fold | ≈ 20% |  | resistance to NEP degradation [4]: resistant to NEP degradation; cardiac NFATc3 activation (phosphorylated inactivated protein levels) ([1]; first set, antibody array vs T2D controls, n = 4): significantly reduced NFATc3 activation; cardiac ERK1/2 activation (pERK/ERK) ([1]; first set, antibody array, T2D hearts, n = 4): markedly attenuated; lower SMAD3 phosphorylation levels compared with T2D animals ([1]; first set, cardiac tissue western blot, 2 pmol·kg−1·min−1 s.c., 6 weeks, n = 3): ≈ 55%; IC50 with insulin-degrading enzyme (IDE), higher than ANP [10]: 30 fold
atrial natriuretic peptide [ANP] | reduced | reduced | reduced | without affecting the body weight | no noticeable effect | ≈ 20% | restored this pathway | ≈ 50% | ≈ 50% | ~1.5 | ~1.5 | ≈ 30% | ≈ 55% | ≈ 2.3 fold | remained unchanged | no noticeable effect | attenuated | no noticeable effect | 3 | plasma ANP levels ([3]; second set, ELISA, n = 5-7): no noticeable effect; increase in cardiac soluble collagen [11]: ≈ 25%
brain natriuretic peptide [BNP] |  |  |  |  |  |  |  |  |  |  |  |  |  |  |  |  |  |  | 20 | 

— article PMC11977460 (European Heart Journal Open, 2025)
